Results published in ChEMBL document CHEMBL1649438, “Activities of ceftobiprole and other cephalosporins against extracellular and intracellular (THP-1 macrophages and keratinocytes) forms of methicillin-susceptible and methicillin-resistant Staphylococcus aureus” (Antimicrob Agents Chemother, 2009).
Values after ≈ are worked out from the molar mass of the structure shown.

Assays:
[1] = test system: Staphylococcus aureus; test: Antimicrobial activity against hospital-acquired methicillin-resistant Staphylococcus aureus […] infected in human THP-1 cells assessed as change in bacterial count after 24 hrs at pH 5.5; format: functional, organism-based; conditions: THP-1, 24 h
In short: (§1)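 THP-1 macrophages infected as described previously, with a postphagocytosis inoculum of 1.5 × 10⁶ to 3.0 × 10⁶ CFU/mg cell protein. Cells were exposed 24 h to increasing extracellular antibiotic concentrations. Response is the change in log10 CFU/mg protein from the inoculum (n = 3), fitted to a Hill function. E0 and Emax were extrapolated to infinitely low and high concentrations. EC50 and static concentration (graphical interpolation) are expressed as multiples of the broth MIC at pH 5.5 or 7.4.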

[2] = test system: Staphylococcus aureus; test: Antimicrobial activity against Panton-valentine leucocidin-positive community-acquired methicillin-resistant Staphylococcus aureus STA 44 infected in human THP-1 cells assessed as change in bacterial count after 24 hrs at pH 5.5; format: functional, organism-based; conditions: STA 44, THP-1, 24 h
In short: (§2)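 THP-1 human macrophages infected with S. aureus (postphagocytosis inoculum 1.5 × 10^6 to 3.0 × 10^6 CFU/mg cell protein), then incubated 24 h with increasing extracellular antibiotic concentrations. Change in log10 CFU/mg cell protein from the postphagocytosis inoculum, n = 3. Hill function fitted on log-transformed data. Low-concentration value (E0) and high-concentration value (Emax) are extrapolated. Where a pH is given, concentrations are expressed as multiples of the broth MIC at that pH.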

[3] = test system: Staphylococcus aureus; test: Bacteriostatic activity against hospital-acquired vancomycin-intermediate Staphylococcus aureus NRS18 infected in human THP-1 cells assessed as change in bacterial count after 24 hrs at pH 5.5; format: functional
In short: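 Human THP-1 macrophage-like cells were infected with S. aureus; the post-phagocytosis inoculum was 1.5 × 10^6 to 3.0 × 10^6 CFU/mg cell protein. Cells were exposed 24 h to increasing extracellular drug levels. Change in log10 CFU/mg protein from the inoculum was fitted to a Hill function (n = 3). Static concentration was read by graphical interpolation, as a multiple of the pH 5.5 broth MIC.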

[4] = test system: Staphylococcus aureus; test: Antimicrobial activity against methicillin-susceptible Staphylococcus aureus ATCC 11632 infected in human THP-1 cells assessed as bacterial count per mg of cell protein at low extracellular compound concentration after 24 hrs; format: functional
In short: (§3)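 Human THP-1 macrophage-like cells were infected with S. aureus to a postphagocytosis inoculum of 1.5 × 10^6 to 3.0 × 10^6 CFU/mg cell protein. Cells were then exposed 24 h to increasing extracellular antibiotic concentrations. Response was the log10 CFU change per mg protein from the postphagocytosis inoculum, n = 3. A Hill function was fitted on log-transformed axes. E0 and Emax were extrapolated to infinitely low and high concentrations. Cs was read by graphical interpolation. Concentrations were expressed as multiples of the broth MIC at pH 5.5 or pH 7.4.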

[5] = test system: Staphylococcus aureus; test: Antimicrobial activity against methicillin-susceptible Staphylococcus aureus NRS52 infected in human THP-1 cells assessed as change in bacterial count after 24 hrs at pH 7.4; format: functional, organism-based; conditions: NRS52, THP-1, 24 h; in short: as §1
[6] = test system: Staphylococcus aureus; test: Antimicrobial activity against Panton-valentine leucocidin-positive community-acquired methicillin-resistant Staphylococcus aureus NRS192 infected in human THP-1 cells assessed as change in bacterial count after 24 hrs; format: functional, organism-based; conditions: NRS192, THP-1, 24 h; in short: as §2
[7] = test system: Staphylococcus aureus; test: Antimicrobial activity against Panton-valentine leucocidin-positive community-acquired methicillin-resistant Staphylococcus aureus STA 228 infected in human THP-1 cells assessed as change in bacterial count after 24 hrs at pH 5.5; format: functional, organism-based; conditions: STA 228, THP-1, 24 h; in short: as §2
[8] = test system: Staphylococcus aureus; test: Bacteriostatic activity against Panton-valentine leucocidin-positive community-acquired methicillin-resistant Staphylococcus aureus N4042228 infected in human THP-1 cells assessed as change in bacterial count after 24 hrs at pH 5.5; format: functional; in short: as §1
[9] = test system: Staphylococcus aureus; test: Antimicrobial activity against methicillin-susceptible Staphylococcus aureus ATCC 11632 infected in human THP-1 cells assessed as change in bacterial count after 24 hrs at pH 7.4; format: functional, organism-based; conditions: ATCC 11632, THP-1, 24 h; in short: as §1
[10] = test system: Staphylococcus aureus; test: Antimicrobial activity against methicillin-susceptible Staphylococcus aureus ATCC 25923 infected in human keratinocytes assessed as bacterial count per mg of cell protein at high extracellular compound concentration after 24 hrs; format: functional
In short: (§4)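 Primary human skin keratinocytes were grown in defined keratinocyte serum-free medium and infected with S. aureus to 1.5 × 10^6 to 3.0 × 10^6 CFU/mg cell protein. Cells were exposed 24 h to increasing extracellular concentrations. Response was the log10 CFU change from the postphagocytosis inoculum, fitted by a Hill equation with slope 1. Cs is the concentration giving CFU equal to the original inoculum, found by graphical interpolation.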

[11] = test system: Staphylococcus aureus; test: Antimicrobial activity against Panton-valentine leucocidin-positive community-acquired methicillin-resistant Staphylococcus aureus STA 44 infected in human THP-1 cells assessed as bacterial count per mg of cell protein at high extracellular compound concentration after 24 hrs at pH 5.5; format: functional; in short: as §2
[12] = test system: Staphylococcus aureus; test: Antimicrobial activity against hospital-acquired vancomycin-resistant Staphylococcus aureus VRS1 infected in human THP-1 cells assessed as change in bacterial count after 24 hrs at pH 7.4; format: functional, cell-based; conditions: VRS1, THP-1, 24 h; in short: as §1
[13] = test system: Staphylococcus aureus; test: Antimicrobial activity against methicillin-susceptible Staphylococcus aureus ATCC 11632 infected in human THP-1 cells assessed as bacterial count per mg of cell protein at high extracellular compound concentration after 24 hrs at pH 5.5; format: functional; in short: as §3
[14] = test system: Staphylococcus aureus; test: Antimicrobial activity against hospital-acquired methicillin-resistant Staphylococcus aureus ATCC 33591 infected in human THP-1 cells assessed as bacterial count per mg of cell protein at high extracellular compound concentration after 24 hrs; format: functional; in short: as §2
[15] = test system: Staphylococcus aureus; test: Antimicrobial activity against hospital-acquired methicillin-resistant Staphylococcus aureus ATCC 33591 infected in human THP-1 cells assessed as change in bacterial count after 24 hrs; format: functional, organism-based; conditions: ATCC 33591, THP-1, 24 h; in short: as §1
[16] = test system: Staphylococcus aureus; test: Antimicrobial activity against hospital-acquired vancomycin-intermediate Staphylococcus aureus NRS18 infected in human THP-1 cells assessed as bacterial count per mg of cell protein at low extracellular compound concentration after 24 hrs at pH 5.5; format: functional; in short: as §3
[17] = test system: Staphylococcus aureus; test: Antimicrobial activity against Panton-valentine leucocidin-positive community-acquired methicillin-resistant Staphylococcus aureus N4042228 infected in human THP-1 cells assessed as change in bacterial count after 24 hrs; format: functional, organism-based; conditions: N4042228, THP-1, 24 h; in short: as §2
[18] = test system: Staphylococcus aureus; test: Antimicrobial activity against Panton-valentine leucocidin-positive community-acquired methicillin-resistant Staphylococcus aureus N4042228 infected in human THP-1 cells assessed as change in bacterial count after 24 hrs at pH 7.4; format: functional, organism-based; conditions: N4042228, THP-1, 24 h; in short: as §2
[19] = test system: Staphylococcus aureus; test: Bacteriostatic activity against methicillin-susceptible Staphylococcus aureus ATCC 25923 infected in human keratinocytes assessed as change in bacterial count after 24 hrs; format: functional; in short: as §4
[20] = test system: Staphylococcus aureus; test: Bacteriostatic activity against methicillin-susceptible Staphylococcus aureus NRS52 infected in human THP-1 cells assessed as change in bacterial count after 24 hrs at pH 7.4; format: functional; in short: as §3

## Nc1nc(/C(=N/O)C(=O)N[C@@H]2C(=O)N3C(C(=O)O)=C(/C=C4\CCN([C@@H]5CCNC5)C4=O)CS[C@H]23)ns1 [CEFTOBIPROLE]
[1]
  EC50: 0.77 ×MIC
[2]
  EC50: 0.54 × MIC
[3]
  Activity: 1.97 × MIC
[4]
  log10cfu: 3.03
[5]
  EC50: 0.2 ×MIC
[6]
  EC50: 0.7 µg/mL (≈ 1.31 µM)
[7]
  EC50: 0.54 × MIC
[8]
  Activity: 1.45 × MIC
[9]
  EC50: 0.2 × MIC
[10]
  log10cfu: -0.94
[11]
  log10cfu: -1.02
[12]
  EC50: 0.28 ×MIC
[13]
  log10cfu: 1.04
[14]
  log10cfu: -0.78
[15]
  EC50: 0.27 µg/mL (≈ 0.505 µM)
[16]
  log10cfu: 2.63
[17]
  EC50: 0.07 µg/mL (≈ 0.131 µM)
[18]
  EC50: 0.33 ×MIC
[19]
  Activity: 0.91 mg/L
[20]
  Activity: 0.6 ×MIC
